Like-named read-outs stand apart in the source and are kept apart here. Marks after values point to notes of the source that are not given here.
Legend:
[1] = test system: L5/L6 spinal nerve ligated male Sprague Dawley rats; test: Thermal hypersensitivity; assay type: in vivo, rat; conditions: for AUC, paw withdrawal latency (thermal): vehicle AUC=55.52 ± 2.74; for effect on thermal hyperalgesia compared to vehicle or post injury baseline: morphine (10 mg), all time-points and total AUC
[2] = test system: L5/L6 spinal nerve ligated male Sprague Dawley rats; test: Mechanical hypersensitivity; assay type: in vivo, rat; conditions: for AUC, paw withdrawal threshold (mechanical): vehicle AUC=22.07 ± 3.02
male Sprague Dawley rats [3] = assay type: in vivo, rat
In short: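 CCK-8sulf (30 ng/0.5 μL, in water) went into the RVM 10 min before. Naloxone (10 mg/kg sc, saline) was given 20 min before. Radiant heat to the plantar hind paw gave withdrawal latency, compared with baseline.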

mu opioid receptor = conditions: ref Agnes et al., 2008; Hruby et al., 2003; cited from earlier work
[4] = target: human δ opioid receptor (hDOR) (Homo sapiens, UniProt P41143); conditions: ref Agnes et al., 2008, cited from earlier work
human δ opioid receptor (hDOR), sequence (P41143 whole entry): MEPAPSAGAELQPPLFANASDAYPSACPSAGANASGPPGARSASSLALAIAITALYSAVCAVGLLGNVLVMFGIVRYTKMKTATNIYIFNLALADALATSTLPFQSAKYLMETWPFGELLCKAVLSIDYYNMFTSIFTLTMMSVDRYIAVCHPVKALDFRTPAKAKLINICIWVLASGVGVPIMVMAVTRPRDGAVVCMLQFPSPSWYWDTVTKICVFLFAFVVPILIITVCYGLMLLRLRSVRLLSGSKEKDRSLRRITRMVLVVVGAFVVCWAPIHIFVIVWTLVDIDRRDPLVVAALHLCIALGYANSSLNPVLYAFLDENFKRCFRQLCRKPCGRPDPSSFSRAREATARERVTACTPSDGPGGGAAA

delta opioid receptor = conditions: ref Agnes et al., 2008; Hruby et al., 2003; cited from earlier work
CCK-2 receptor = conditions: read-out: Ki at the CCK-2 receptor; ref Agnes et al., 2008; cited from earlier work
[5] = test system: L5/L6 spinal nerve ligated male Sprague Dawley rats; assay type: in vivo, rat
δ opioid receptor = conditions: read-out: Ki at the δ opioid receptor; ref Agnes et al., 2008; cited from earlier work
μ opioid receptor = conditions: read-out: Ki at the μ opioid receptor; ref Agnes et al., 2008; cited from earlier work
male Sprague Dawley rats [6] = test: Rotarod test for motor impairment or sedation, intrathecal; assay type: in vivo, rat; conditions: 180 s cutoff
[7] = test system: sham-operated male Sprague Dawley rats; test: Thermal paw withdrawal latency in sham-operated animals, intrathecal; assay type: in vivo, rat; conditions: 45 min time point
In short: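 Sham rats had the L5/L6 nerves exposed without ligation, then 5–7 days recovery. An intrathecal catheter ending at the lumbar cord was placed under ketamine/xylazine, with 5–7 days recovery. Test compound in 33% EtOH/water was injected in 5 μL with a 9 μL saline flush. Radiant heat was focused on the ipsilateral hind paw, and latencies were read blinded every 15 min for 60 min. In crossovers, vehicle rats were redosed ≥5 h later.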

CCK-1 receptor = conditions: read-out: Ki at the CCK-1 receptor; ref Agnes et al., 2008; cited from earlier work
[8] = target: rat μ opioid receptor (MOR) (Rattus norvegicus, UniProt P33535); conditions: ref Agnes et al., 2008, cited from earlier work
rat μ opioid receptor (MOR), sequence (P33535 whole entry): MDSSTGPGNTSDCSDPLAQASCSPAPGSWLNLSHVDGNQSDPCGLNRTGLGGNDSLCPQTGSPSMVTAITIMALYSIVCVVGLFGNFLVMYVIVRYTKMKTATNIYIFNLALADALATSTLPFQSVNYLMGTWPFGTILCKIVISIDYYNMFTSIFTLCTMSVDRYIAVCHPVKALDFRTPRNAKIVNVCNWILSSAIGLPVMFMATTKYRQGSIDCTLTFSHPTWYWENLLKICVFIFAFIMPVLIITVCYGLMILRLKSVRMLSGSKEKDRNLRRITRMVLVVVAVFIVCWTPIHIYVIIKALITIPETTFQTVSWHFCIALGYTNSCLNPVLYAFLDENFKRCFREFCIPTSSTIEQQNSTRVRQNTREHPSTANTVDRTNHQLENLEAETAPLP

[9] = 30 μg/5μL intrathecal (gabapentin 30 μg)

NCC1(CC(=O)O)CCCCC1 [gabapentin, reference compound]
AUC, paw withdrawal latency (thermal) ([1]; gabapentin (30 mg) intrathecal): 104.72 ± 11.01 | effect on thermal hyperalgesia compared to vehicle or post injury baseline ([1]; gabapentin (30 mg) intrathecal): significant efficacy | AUC, paw withdrawal threshold (mechanical) [2, 9]: 25.97 ± 6.68

CN1CC[C@]23c4c5ccc(O)c4O[C@H]2[C@@H](O)C=C[C@H]3[C@H]1C5 [morphine, reference compound]
Paw Withdrawal Latency (Sec ± SEM) (male Sprague Dawley rats [3]; RVM 60 ng/0.5μl with pretreatment (−20min) of naloxone (subcutaneous; 10mg/kg)): 18.70** Sec | effect on thermal hyperalgesia compared to vehicle or post injury baseline ([1]; gabapentin (30 mg) intrathecal): significant efficacy

H-Tyr^1-DNle^2-Gly^3-Trp^4-Nle^5-Asp^6-Phe^7-NH2 [RSA 504]
Paw Withdrawal Latency (Sec ± SEM) (male Sprague Dawley rats [3]; RVM 60 ng/0.5μl with pre-administration (−10min) of CCK-8sulf (RVM; 30 ng/0.5 μL)): 22.35^† Sec | effect on CCK-8 induced thermal hypersensitivity (male Sprague Dawley rats [3]; RVM administration, effect not significantly attenuated by naloxone): reversed the CCK-8 hypersensitivity | attenuation of thermal hyperalgesia compared to vehicle ([1]; 1 μg/5μL intrathecal): did not produce a significant effect | attenuation of thermal hyperalgesia compared to vehicle and post-injury baseline ([1]; 10 μg/5μL and 30 μg/5μL intrathecal, 30 min time point): significantly attenuated | AUC, paw withdrawal latency (thermal) ([1]; 10 μg/5μL intrathecal): 83.61 ± 6.40 | AUC, paw withdrawal latency (thermal) ([1]; 30 μg/5μL intrathecal): 111.10 ± 7.97 | A50, antihyperalgesic dose response curve ([1]; intrathecal, peak effect 30 min, day 7 after SNL): 6.09 μg/5μL | in vitro activity in GPI for mu opioid receptor activity (mu opioid receptor): 210 nM | EC50 ([4]; read-out: EC50 in GTP-γ-S binding assay at hDOR): 5.5 nM | Emax in GTP-γ-S binding assay at hDOR [4]: 81 nM | attenuation of mechanical hypersensitivity compared to vehicle ([2]; 3 μg/5μL intrathecal): No significance | attenuation of mechanical hypersensitivity compared to post-injury baseline ([2]; 3 μg/5μL intrathecal, 15, 30 and 45 min post administration): Significant attenuation | AUC, paw withdrawal threshold (mechanical) ([2]; 3 μg/5μL intrathecal): 32.53 ± 4.39 | attenuation of mechanical hypersensitivity compared to vehicle ([2]; 10 μg/5μL and 30 μg/5μL intrathecal (RSA 504: 30 min; RSA 601: all time points)): significant attenuation | AUC, paw withdrawal threshold (mechanical) ([2]; 10 μg/5μL intrathecal (morphine 10 μg)): 39.38 ± 3.17 | AUC, paw withdrawal threshold (mechanical) [2, 9]: 44.80 ± 4.93 | A50, antiallodynic dose response curve ([2]; intrathecal, peak effect 30 min, day 7 after SNL, von Frey): 4.67 μg/5μL | in vitro activity in the MVD for delta opioid receptor activity (delta opioid receptor): 23 nM | Ki (CCK-2 receptor): 16 nM | antinociceptive tolerance (day 7 A50 compared to day one) ([5]; intrathecal administration over 7 days): not significantly different | A50, reconstructed antihyperalgesic dose response curve, day 7 ([5]; intrathecal, 30 min, day 7 after 30 μg/5μL/day for 6 days (14 days after SNL)): 6.45 μg/5μL | A50, antihyperalgesic dose response curve, day one ([5]; intrathecal, 30 min, treatment day 1 (7 days after SNL)): 5.89 μg/5μL | Ki (δ opioid receptor): 23 nM | Ki (μ opioid receptor): 27 nM | motor impairment or sedation on the rotarod (male Sprague Dawley rats [6]): did not result in motor impairment | paw withdrawal latencies in sham animals [7]: significantly increased | Ki (CCK-1 receptor): 11.2 nM | EC50 ([8]; read-out: EC50 in GTP-γ-S binding assay at MOR): 0.47 nM | Emax in GTP-γ-S binding assay at MOR [8]: 110 nM

Source: PMC3105124 (Brain research, 2011)
